According to PubChem BioAssay AID1242 (PCMD, 2008):
Hit rate of the full screen: of about 120,000 compounds, about 20 (0.02%) were called active.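 Rule for the calls: active = inhibition above 30.3% in the primary screen of four-compound pools, then above 30% when the compound was retested; inconclusive = passed the primary limit but could not be retested; inactive = the rest.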 Only a selection was taken, and actives are over-represented in it overall.

Assay: clotrimazole potentiators killing C. albicans biofilm, primary screen, 4-compound mixtures (AID 1242);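 note: compounds exposed to preformed 24 h biofilms for 48 h; 0% = untreated biofilm control and 100% = clotrimazole plus chlorhexidine kill blank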
Conditions: C. albicans biofilm persisters + clotrimazole, fluorescence viability, primary screen in compound mixtures, stronger effect = higher value
Outline: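 Probe or stimulus – Clotrimazole 50 µg/mL co-treatment · System – C. albicans biofilms · Schedule – 24 h biofilm formation, then 48 h compound exposure, 37 °C · Evaluation – percent inhibition of biofilm viability · Technique – 2-h Alamar Blue fluorescence, 535/590 nm excitation/emission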

[1] = measured here: individual compound retest, at 61 µM

With `CCc1ccc(Nc2nnc(SCC(=O)c3ccc4c(c3)NC(=O)CO4)s2)cc1` the inhibition (at 7.6 µM unless noted) was 10.2% (inactive).

In the case of `COc1ccc(C(=O)OCC(=O)NCC2CCCO2)cc1[N+](=O)[O-]` (stereo not given), the inhibition (at 7.6 µM unless noted) was 12.1% (inactive).

For `CN(c1ccccc1)S(=O)(=O)c1cc(C(=O)OCC(=O)N2CCN(C(=O)c3ccco3)CC2)ccc1Cl`, the inhibition (at 7.6 µM unless noted) was 13.3% (inactive).

With `COc1cc2c(cc1OC)CC1(CCCCC1)N=C2` the inhibition (at 7.6 µM unless noted) was 4.41% (inactive).

In the case of `Cc1ccc(C2CC(c3cccc(NS(C)(=O)=O)c3)=NN2S(C)(=O)=O)cc1` (stereo not given), the inhibition (at 7.6 µM unless noted) was 16% (inactive).

In the case of `COCCC(=O)Nc1ccc2c(c1)CN(C(=O)CCOC)CC2`, the inhibition (at 7.6 µM unless noted) was 18% (inactive).

In the case of `CC(C)(C)c1cc(NC(=O)NN2CCOCC2)nn1-c1c(Cl)cc(Cl)cc1Cl`, the inhibition (at 7.6 µM unless noted) was 5.67% (inactive).

With `C=CCOCCN(C)C1=NS(=O)(=O)c2ccccc21` the inhibition (at 7.6 µM unless noted) was 3.65% (inactive).

For `CN(C)S(=O)(=O)c1cccc(NC(=O)COC(=O)c2cc(=O)[nH]c(=O)[nH]2)c1`, the inhibition (at 7.6 µM unless noted) was 26.1% (inactive).

With `CCOCCCN(C(=O)Cn1nnc(-c2ccc(OC)c(OC)c2)n1)C(CC)C(=O)NC1CCCC1` (stereo not given) the inhibition (at 7.6 µM unless noted) was 18.7% (inactive).

In the case of `Cc1cccc(N2CCN(c3ccc(C(N)=O)cc3[N+](=O)[O-])CC2)c1C`, the inhibition (at 7.6 µM unless noted) was 16.6% (inactive).

For `CCOC(=O)C1CCN(CCC(=O)Nc2cccc(C)c2)CC1`, the inhibition (at 7.6 µM unless noted) was 9.47% (inactive).

For `OCCC1CN(Cc2cccc(OC3CCCC3)c2)CCN1Cc1ccsc1` (stereo not given), the inhibition (at 7.6 µM unless noted) was 13.6% (inactive).

With `CN(C)N(C)C(=O)C(O)(c1ccccc1)c1ccccc1` the inhibition (at 7.6 µM unless noted) was 8.15% (inactive).

With `CCOc1ccc(NS(=O)(=O)c2ccc(C)c(C(N)=O)c2)cc1` the inhibition (at 7.6 µM unless noted) was 13.4% (inactive).

For `CCC(C)(C)NC(=O)/C=C/c1cc(OC)c(OC)c(S(=O)(=O)N2CCc3ccccc32)c1`, the inhibition (at 7.6 µM unless noted) was 12.1% (inactive).

With `Cc1ccc(S(=O)(=O)/N=C(/Nc2ccc3[nH]c(=O)[nH]c3c2)c2ccccc2)cc1` the inhibition (at 7.6 µM unless noted) was 25.2% (inactive).

In the case of `CCCCN(CC)CCNC(=O)CCNC(=O)Cn1ccc2ccccc2c1=O`, the inhibition (at 7.6 µM unless noted) was 8.03% (inactive).

In the case of `CN(CC(O)COc1ccc(S(=O)(=O)N2CCOCC2)cc1Cl)C1CCCCC1` (stereo not given), the inhibition (at 7.6 µM unless noted) was 28.8% (inactive).

With `Nc1nc(NCC2CCCO2)nc(Nc2ccccc2F)c1[N+](=O)[O-]` (stereo not given) the inhibition (at 7.6 µM unless noted) was 13.6% (inactive).

In the case of `Cn1nc(C(C)(C)C)c([N+](=O)[O-])c1C(N)=O`, the inhibition (at 7.6 µM) was 56.6% (inactive) and the inhibition [1] was -53.4%.

With `O=C1N(c2ccccc2)C(=Nc2ccccc2)SC12CC2` the inhibition (at 7.6 µM unless noted) was 16.8% (inactive).

For `CCN(CC)CCN(C(=O)c1ccc(N2C(=O)CCC2=O)cc1)c1nc2cc3c(cc2s1)OCO3`, the inhibition (at 7.6 µM unless noted) was 4.15% (inactive).

For `CCC(=O)NC(=S)Nc1ccc(NC(=O)c2ccco2)c(Cl)c1`, the inhibition (at 7.6 µM unless noted) was 2.96% (inactive).

With `O=C(c1cccc([N+](=O)[O-])c1)N1CCN(C(=O)c2ccco2)CC1` the inhibition (at 7.6 µM unless noted) was 0.32% (inactive).

For `COC(=O)c1cccc(NS(C)(=O)=O)c1`, the inhibition (at 7.6 µM unless noted) was 13.2% (inactive).

In the case of `Cn1ccc(NC(=O)Nc2ccc(Cl)cc2)n1`, the inhibition (at 7.6 µM unless noted) was 16.2% (inactive).

In the case of `Cc1ccc(O)c(NC(=S)NC(=O)COc2ccc(Br)cc2)c1`, the inhibition (at 7.6 µM unless noted) was 9.22% (inactive).

In the case of `CCN(CC)C(=O)C(=O)Nc1cccc(Br)c1`, the inhibition (at 7.6 µM unless noted) was 10% (inactive).

In the case of `COc1ccccc1CNC(=O)CNC(=O)c1cn(-c2ccccc2OC)c(=O)c2ccccc12`, the inhibition (at 7.6 µM unless noted) was 24.6% (inactive).

With `OCCC1CN(Cc2ccc(Oc3ncccn3)cc2)CCN1CCc1ccccc1` (stereo not given) the inhibition (at 7.6 µM unless noted) was 23.9% (inactive).

For `CC(NCc1nc2ccccc2n1C)C12CC3CC(CC(C3)C1)C2` (stereo not given), the inhibition (at 7.6 µM) was 63.4% (inactive) and the inhibition [1] was 0.64%.

In the case of `O=C(NC(=S)Nc1ccc(S(=O)(=O)Nc2ncccn2)cc1)c1cccc(Br)c1`, the inhibition (at 7.6 µM unless noted) was 20.2% (inactive).

For `Nc1c(N(CCO)C(=O)C2CCCCC2)c(=O)[nH]c(=O)n1Cc1ccccc1`, the inhibition (at 7.6 µM unless noted) was 4.09% (inactive).

For `Cc1cc(C)c(C)c(S(=O)(=O)N[C@@H](C)C(=O)OC(C)C(=O)NC(N)=O)c1C` (stereo not given in full), the inhibition (at 7.6 µM unless noted) was 14.7% (inactive).

With `Cc1ccc(S(=O)(=O)/N=C(\N)c2ccc(F)cc2)cc1` the inhibition (at 7.6 µM unless noted) was 3.79% (inactive).

In the case of `O=C(OCc1ccc([N+](=O)[O-])cc1)c1ccccn1`, the inhibition (at 7.6 µM unless noted) was 15% (inactive).

With `Cc1cc(C)n(-c2ccc(C(=O)O)cc2[N+](=O)[O-])n1` the inhibition (at 7.6 µM unless noted) was 2.45% (inactive).

With `COc1cc(N/C=C2\CC(=O)NC(C)=C2C#N)cc(OC)c1OC` the inhibition (at 7.6 µM unless noted) was 14.1% (inactive).

For `O=C(Nc1ccc(F)cc1)N1CCCC(c2nc3c(nnn3Cc3ccccc3Cl)c(=O)[nH]2)C1` (stereo not given), the inhibition (at 7.6 µM unless noted) was 11.9% (inactive).

For `NC(=O)Cc1nc2scc(-c3ccc(Cl)cc3)c2c(=O)[nH]1`, the inhibition (at 7.6 µM unless noted) was 4.85% (inactive).

For `CC(=O)Nc1ccc(OCC(=O)NCc2ccc(C)cc2)cc1`, the inhibition (at 7.6 µM unless noted) was 10.5% (inactive).

For `COc1ccc(C2NC(=S)NC3=C2CCc2ccccc23)cc1OC` (stereo not given), the inhibition (at 7.6 µM unless noted) was 18.9% (inactive).

With `COc1ccc(Cl)cc1CSc1ncn[nH]1` the inhibition (at 7.6 µM unless noted) was 13.5% (inactive).

In the case of `COc1cccc(-n2c(=S)sc3c(=O)n(-c4ccccc4OC)c(SCC4OCCO4)nc32)c1`, the inhibition (at 7.6 µM unless noted) was 28.1% (inactive).

With `OC1CCCN(c2ncnc3c2nnn3Cc2c(F)cccc2Cl)C1` (stereo not given) the inhibition (at 7.6 µM unless noted) was 19.6% (inactive).

With `Cc1cnc(C(=O)OCC(=O)N2CCc3ccccc32)cn1` the inhibition (at 7.6 µM unless noted) was -4.77% (inactive).

With `COCCn1c(C)cc(C(=O)CSc2nc3ccccc3c(=O)n2C(C)COC)c1C` (stereo not given) the inhibition (at 7.6 µM unless noted) was 8.22% (inactive).

For `Cc1nc(CNS(=O)(=O)c2cc([N+](=O)[O-])ccc2C)cs1`, the inhibition (at 7.6 µM unless noted) was 22.4% (inactive).

For `CCCCCCCC(=O)OC(CN1CCCCCC1)CN1CCCC1=O` (stereo not given), the inhibition (at 7.6 µM unless noted) was 0.73% (inactive).

With `COc1ccccc1N1CCN(C(=O)CSc2ncnc3c2cnn3-c2ccc(C)c(C)c2)CC1` the inhibition (at 7.6 µM unless noted) was 19.7% (inactive).

For `CCOc1cc(C2C(C(=O)OC(C)C)=C(C)NC3=C2C(=O)CCC3)cc([N+](=O)[O-])c1O` (stereo not given), the inhibition (at 7.6 µM unless noted) was 16.6% (inactive).

With `COc1ccc(C)cc1NC(=O)NCc1ccccn1` the inhibition (at 7.6 µM unless noted) was 16.2% (inactive).

For `CC(/C=C/c1ccco1)=N/NC(=O)C1COc2ccccc2O1` (stereo not given), the inhibition (at 7.6 µM unless noted) was 16.1% (inactive).

For `COc1ccc(-n2c(C)nn(CC3CC3)c2=O)cc1`, the inhibition (at 7.6 µM unless noted) was -10.4% (inactive).

In the case of `Cc1ccnc2nc(C(=O)OCC(=O)N(CC(C)C)CC(C)C)nn12`, the inhibition (at 7.6 µM unless noted) was 6.65% (inactive).

For `CNC(=S)N1CCC(NC(=O)C(Cc2ccc(F)cc2)NC(C)=O)CC1` (stereo not given), the inhibition (at 7.6 µM unless noted) was 5.74% (inactive).

For `COc1ccc(CC(=O)NCc2nnc(SCC(=O)Nc3nccs3)n2C)cc1`, the inhibition (at 7.6 µM unless noted) was 7.45% (inactive).
